Reference: publication PMC10321171 (Virulence, 2023)
Values after ≈ are worked out from the molar mass of the structure shown.

Columns and labels:
[1] = tested on: C. albicans; details: subinhibitory concentrations; cited from earlier work
[2] = tested on: C. albicans; assay: Determination of MIC by broth microdilution; format: cell-based; details: Candida albicans, read-out: MICs, strain YEM30, wild-type strain
[3] = tested on: C. albicans YEM30; assay: Drug resistance development test; format: cell-based, Candida albicans
[4] = tested on: C. albicans YEM30; assay: G. mellonella-C. albicans infection model; format: in vivo, Galleria mellonella; details: 2 μg/larva, 2 h after infection
Outline: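 Larvae were infected with 10 μL YEM30 (2 × 10^5 CFU/mL) into the last right foreleg. After 2 h they were injected with 10 μL of test compound (2 μg/larva), fluconazole (2 μg/larva) or PBS, then kept at 37°C in the dark. Death was no response to slight contact; survival was scored daily for 5 days (log-rank test). For fungal burden (40 larvae/group), six larvae/day were homogenized in PBS, serially diluted and plated on YPD.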

SMILES	farnesol levels compared to untreated cells [1]	MIC [2] [µg/mL]	MIC ([3]; Candida albicans, YEM30, read-out: MIC value after consecutive treatment) [µg/mL]	drug resistance development ([3]; YEM30, consecutive treatment with 1/2 MIC, up to 40 days)	fungal burden vs control group [4]	survival rate of infected larvae ([4]; 5 days) [%]
C/C=C/CCCC/C=C/CCCCC(=O)O[C@@H]1[C@@H](O)[C@@]2(CCC(C)C(O)C(C)C/C=C/c3ccccc3)O[C@H](C(=O)O)[C@@](O)(C(=O)O)[C@]1(C(=O)O)O2 (stereo partly drawn) [zaragozic acid B]	8–10 folds					
OC(Cn1cncn1)(Cn1cncn1)c1ccc(F)cc1F [FLC, Fluconazole]		1 (≈ 3.27 µM)	8 (≈ 26.1 µM)	developed drug resistance after being treated with 1/2 MIC of FLC for 5 days	greatly reduced the fungal burden	73
